Calls of active or inactive are those of the source. The rule behind the calls is not given here.
Key:
[1] = tested on: Rattus norvegicus; experiment: Toxicity in female Wistar rat assessed as brain to body weight ratio at 30 mg/kg, po measured after 28 days (reference value: 0.970 +/- 0.023); type: organism-based; set-up: dose 30 mg/kg, route oral; details: in vivo, 672 h
[2] = tested on: Mus musculus; experiment: Reduction in serum triglyceride level in Swiss albino mouse at 10 mg/kg, po administered for 6 days relative to control; type: functional; set-up: scale not given: the % may be the effect or the level left
Procedure, shortened: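 Male Swiss albino mice aged 6–8 weeks were given 10 mg/kg/day orally for 6 days. Serum triglyceride was expressed as % change versus vehicle controls, mean of n = 6.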

[3] = tested on: Rattus norvegicus; experiment: Toxicity in female Wistar rat assessed as spleen to body weight ratio at 3 mg/kg, po measured after 28 days (reference value: 0.237 +/- 0.012); type: organism-based; set-up: dose 3 mg/kg, route oral; details: in vivo, 672 h
[4] = tested on: Rattus norvegicus; experiment: Toxicity in male Wistar rat assessed as SGPT level at 3 mg/kg, po measured after 28 days (reference value: 34.24 +/- 2.13 U/L); type: organism-based; set-up: dose 3 mg/kg, route oral; details: in vivo, 672 h
[5] = tested on: Rattus norvegicus; experiment: Toxicity in male Wistar rat assessed as creatinine level at 3 mg/kg, po measured after 28 days (reference value: 0.47 +/- 0.03 mg/dl); type: organism-based; set-up: dose 3 mg/kg, route oral; details: in vivo, 672 h
[6] = tested on: Rattus norvegicus; experiment: Toxicity in female Wistar rat assessed as liver to body weight ratio at 3 mg/kg, po measured after 28 days (reference value: 3.091 +/- 0.087); type: organism-based; set-up: dose 3 mg/kg, route oral; details: in vivo, 672 h
[7] = tested on: Rattus norvegicus; experiment: Toxicity in female Wistar rat assessed as SGPT level at 3 mg/kg, po measured after 28 days (reference value: 30.44 +/- 1.59 U/L); type: organism-based; set-up: dose 3 mg/kg, route oral; details: in vivo, 672 h
[8] = tested on: Mus musculus; experiment: Hypolipidemic activity in Swiss albino mouse assessed as reduction in triglyceride level at 0.1 mg/kg, po; type: functional; set-up: scale not given: the % may be the effect or the level left
[9] = tested on: Mus musculus; experiment: Hypolipidemic activity in db/db mouse assessed as reduction in triglyceride level at 3 mg/kg, po; type: functional; set-up: scale not given: the % may be the effect or the level left
[10] = species on record: Mus musculus; experiment: Antihyperglycemic activity in db/db mouse assessed as reduction in plasma glucose level; type: functional
[11] = tested on: Mus musculus; experiment: Antihyperglycemic activity in db/db mouse assessed as reduction in glucose level at 3 mg/kg/day, po administered for 6 days relative to control; type: functional; set-up: scale not given: the % may be the effect or the level left
Procedure, shortened: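 Male db/db mice aged 6–8 weeks were dosed orally once daily for 6 days. Plasma glucose was then measured and expressed as % change versus vehicle-treated controls.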

[12] = target: T1, Peroxisome proliferator-activated receptor delta (Homo sapiens) (UniProt Q03181); experiment: Transactivation of human PPARdelta expressed in human HepG2 cells co-transfected with PPRE3-TK-Luc by luciferase reporter gene assay; type: cell-based
T1 sequence (whole entry): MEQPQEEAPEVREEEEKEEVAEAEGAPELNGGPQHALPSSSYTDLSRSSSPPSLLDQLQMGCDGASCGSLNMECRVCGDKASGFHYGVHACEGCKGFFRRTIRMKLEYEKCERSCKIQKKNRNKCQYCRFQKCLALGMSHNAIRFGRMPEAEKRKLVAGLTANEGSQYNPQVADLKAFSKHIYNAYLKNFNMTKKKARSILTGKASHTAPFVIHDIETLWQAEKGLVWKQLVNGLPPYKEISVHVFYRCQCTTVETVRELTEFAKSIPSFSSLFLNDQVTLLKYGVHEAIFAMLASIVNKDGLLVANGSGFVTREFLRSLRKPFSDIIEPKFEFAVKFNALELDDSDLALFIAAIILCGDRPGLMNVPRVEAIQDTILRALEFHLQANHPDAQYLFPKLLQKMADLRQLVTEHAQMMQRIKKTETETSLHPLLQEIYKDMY
Procedure, shortened: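 HepG2 cells transfected with pSG5 vector carrying hPPARα, hPPARγ or hPPARδ cDNA, co-transfected with PPRE3-TK-luc. Firefly luciferase activity measured with a commercial kit. β-galactosidase activity read on an ELISA reader. Controls: WY14643 (α), rosiglitazone (γ), GW501516 (δ).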

[13] = tested on: Rattus norvegicus; experiment: Toxicity in male Wistar rat assessed as ALP level at 30 mg/kg, po measured after 28 days (reference value: 243.88 +/- 20.34 U/L); details: in vivo, 672 h
[14] = tested on: Mus musculus; experiment: Hypolipidemic activity in Swiss albino mouse assessed as reduction in triglyceride level at 1 mg/kg, po; type: functional; set-up: scale not given: the % may be the effect or the level left
[15] = target: T2, Peroxisome proliferator-activated receptor alpha (Homo sapiens) (UniProt Q07869); experiment: Transactivation of human PPARalpha expressed in human HepG2 cells co-transfected with PPRE3-TK-Luc by luciferase reporter gene assay relative to WY14643; type: cell-based
T2 sequence (whole entry): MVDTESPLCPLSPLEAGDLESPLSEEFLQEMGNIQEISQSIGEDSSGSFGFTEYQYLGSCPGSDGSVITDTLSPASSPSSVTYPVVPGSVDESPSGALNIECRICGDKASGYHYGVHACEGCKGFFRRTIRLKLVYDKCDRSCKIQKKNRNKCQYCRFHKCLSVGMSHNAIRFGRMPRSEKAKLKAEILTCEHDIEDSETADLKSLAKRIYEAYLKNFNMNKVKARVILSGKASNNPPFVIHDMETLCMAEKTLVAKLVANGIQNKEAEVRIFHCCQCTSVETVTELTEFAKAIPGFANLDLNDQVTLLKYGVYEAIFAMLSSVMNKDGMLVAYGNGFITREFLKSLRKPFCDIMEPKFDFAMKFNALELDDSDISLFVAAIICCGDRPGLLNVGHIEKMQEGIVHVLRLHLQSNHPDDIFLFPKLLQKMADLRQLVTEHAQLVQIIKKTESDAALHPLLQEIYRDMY
Procedure, shortened: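 Same HepG2 hPPARα or hPPARγ / PPRE3-TK-luc luciferase transactivation assay. Efficacy expressed as percent of maximal response, normalized to 100% for the reference agonist: WY-14643 for α, rosiglitazone for γ.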

[16] = tested on: Rattus norvegicus; experiment: Toxicity in male Wistar rat assessed as hemoglobin level at 30 mg/kg, po measured after 28 days (reference value: 13.66 +/- 0.23 g/dl); type: organism-based; set-up: dose 30 mg/kg, route oral; details: in vivo, 672 h
[17] = tested on: Mus musculus; experiment: Antihyperglycemic activity in db/db mouse assessed as reduction in plasma glucose level at 0.003 mg/kg, po; type: functional; set-up: scale not given: the % may be the effect or the level left
[18] = tested on: Mus musculus; experiment: Hypolipidemic activity in db/db mouse assessed as reduction in triglyceride level at 0.1 mg/kg, po; type: functional; set-up: scale not given: the % may be the effect or the level left
[19] = AUC (0 to infinity) in fasting Wistar rat at 30 mg/kg, po; type: ADME, organism-based; set-up: time infinity, dose 30 mg/kg, route oral; details: plasma
Procedure, shortened: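 Single oral dose of 30 mg/kg to fasted male Wistar rats. Pharmacokinetic parameters reported as mean ± SD, n = 3.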

[20] = tested on: Rattus norvegicus; experiment: Toxicity in male Wistar rat assessed as epididymine to body weight ratio at 30 mg/kg, po measured after 28 days (reference value: 0.391 +/- 0.017); type: organism-based; set-up: dose 30 mg/kg, route oral; details: in vivo, 672 h
[21] = tested on: Rattus norvegicus; experiment: Toxicity in male Wistar rat assessed as brain to body weight ratio at 3 mg/kg, po measured after 28 days (reference value: 0.658 +/- 0.015); type: organism-based; set-up: dose 3 mg/kg, route oral; details: in vivo, 672 h

Activity [12]: inactive | Emax [15]: 116% | AUC(0-inf) [19]: 456 µg·h/mL
Compound: CCO[C@@H](Cc1ccc(OCCc2nc(-c3ccc(C)s3)oc2C)cc1)C(=O)O
Ratio [1]: 0.939 | Activity [2]: 88% | Ratio [3]: 0.257 | Activity [4]: 28.54 U/L | Activity [5]: 0.36 mg/dL | Ratio [6]: 6.221 | Activity [7]: 22.46 U/L | Activity [8]: 71.8% | Activity [9]: 55.1% | ED50 [10]: 0.166 mg/kg | Activity [11]: 72% | Activity [13]: 679.13 U/L | Activity [14]: 82% | Activity [16]: 12.46 g/dL | Activity [17]: 47.1% | Activity [18]: 49.4% | Ratio [20]: 0.432 | Ratio [21]: 0.72

Reference: ChEMBL document CHEMBL1811848 (Bioorg Med Chem Lett, 2011)
